Series [1] deals with GABA-A receptor; alpha-3/beta-3/gamma-2 (Homo sapiens) (UniProt P18507+P28472+P34903). The series is described as follows: In vitro percent efficacy against human gamma-aminobutyric-acid A receptor alpha-3-beta-3-gamma-2 expressed in L(tk-) cells. In kind it is cell-based. Summed up:
(§1)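 Whole-cell patch clamp on mouse fibroblast L(tk-) cells stably expressing human αxβ3γ2 receptors. Efficacy is the maximum % modulation of current evoked by a submaximal (EC20) GABA concentration. Mean ± SEM from at least five individually fitted concentration–response curves per subtype.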

In series [2] the target is GABA-A receptor; alpha-5/beta-3/gamma-2 (Homo sapiens) (UniProt P18507+P28472+P31644). Nature of the series: In vitro percent efficacy against human gamma-aminobutyric-acid A receptor alpha-5-beta-3-gamma-2 expressed in L(tk-) cells. The series is classed as cell-based. Summed up:
as §1

Series [3] deals with GABA-A receptor; alpha-1/beta-3/gamma-2 (Homo sapiens) (UniProt P14867+P18507+P28472). The series is described as follows: In vitro percent efficacy against human gamma-aminobutyric-acid A receptor alpha-1-beta-3-gamma-2 expressed in L(tk-) cells. In kind it is cell-based. Summed up: as §1
In series [4] the target is GABA-A receptor; alpha-2/beta-3/gamma-2 (Homo sapiens) (UniProt P18507+P28472+P47869). The series is described as follows: In vitro percent efficacy against human gamma-aminobutyric-acid A receptor alpha-2-beta-3-gamma-2 expressed in L(tk-) cells. The series is classed as cell-based. Summed up:
as §1

Series [5] in a line: Oral bioavailability in rat. In kind it is ADME, organism-based. The following applies: in vivo.
For series [6], the target named is T1, GABA-A receptor; alpha-1/beta-3/gamma-2 (Homo sapiens, UniProt P14867+P18507+P28472).
T1 sequence (P14867 whole entry): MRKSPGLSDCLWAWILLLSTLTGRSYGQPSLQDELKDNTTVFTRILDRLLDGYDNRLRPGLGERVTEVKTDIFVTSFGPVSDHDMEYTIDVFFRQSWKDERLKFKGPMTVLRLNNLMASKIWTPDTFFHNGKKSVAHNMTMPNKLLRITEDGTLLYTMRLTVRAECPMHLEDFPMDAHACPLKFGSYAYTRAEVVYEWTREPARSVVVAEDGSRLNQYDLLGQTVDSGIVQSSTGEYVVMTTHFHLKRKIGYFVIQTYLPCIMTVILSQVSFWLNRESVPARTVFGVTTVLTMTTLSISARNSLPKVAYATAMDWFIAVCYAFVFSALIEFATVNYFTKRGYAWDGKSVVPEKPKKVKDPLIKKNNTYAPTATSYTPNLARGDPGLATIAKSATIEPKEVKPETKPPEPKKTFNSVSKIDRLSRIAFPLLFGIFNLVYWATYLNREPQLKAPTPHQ
T1 sequence (P18507 whole entry): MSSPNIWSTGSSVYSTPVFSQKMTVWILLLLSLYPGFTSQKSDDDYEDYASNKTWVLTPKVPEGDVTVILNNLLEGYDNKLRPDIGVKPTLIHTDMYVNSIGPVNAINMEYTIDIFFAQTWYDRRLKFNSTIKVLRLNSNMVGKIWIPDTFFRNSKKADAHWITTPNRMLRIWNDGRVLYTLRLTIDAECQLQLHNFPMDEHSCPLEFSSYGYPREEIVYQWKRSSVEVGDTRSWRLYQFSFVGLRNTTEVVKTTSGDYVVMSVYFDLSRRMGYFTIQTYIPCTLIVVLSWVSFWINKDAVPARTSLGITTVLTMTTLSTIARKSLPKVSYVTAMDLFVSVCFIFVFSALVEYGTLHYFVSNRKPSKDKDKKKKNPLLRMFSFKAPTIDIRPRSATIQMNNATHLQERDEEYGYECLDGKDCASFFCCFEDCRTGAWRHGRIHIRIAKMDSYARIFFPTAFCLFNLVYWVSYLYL
T1 sequence (P28472 whole entry): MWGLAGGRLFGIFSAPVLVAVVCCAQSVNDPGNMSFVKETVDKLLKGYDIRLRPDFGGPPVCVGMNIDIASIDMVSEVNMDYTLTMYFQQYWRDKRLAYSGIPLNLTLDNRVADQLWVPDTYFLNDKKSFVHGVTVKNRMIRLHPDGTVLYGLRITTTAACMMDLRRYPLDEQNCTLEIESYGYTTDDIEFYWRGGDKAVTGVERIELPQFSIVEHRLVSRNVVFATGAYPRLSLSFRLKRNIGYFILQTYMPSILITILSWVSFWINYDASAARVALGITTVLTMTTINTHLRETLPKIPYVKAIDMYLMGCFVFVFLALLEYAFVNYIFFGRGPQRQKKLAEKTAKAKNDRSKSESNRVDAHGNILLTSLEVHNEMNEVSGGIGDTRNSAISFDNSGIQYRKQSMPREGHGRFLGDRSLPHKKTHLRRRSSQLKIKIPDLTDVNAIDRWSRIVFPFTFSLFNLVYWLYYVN
Nature of the series: Displacement of [3H]-Ro- 15-1788 from human gamma-aminobutyric-acid GABA-A receptor alpha-1-beta-3-gamma-2 expressed in L(tk-) cells. The series is classed as cell-based.

Series [7] deals with T2, GABA-A receptor; alpha-2/beta-3/gamma-2 (Homo sapiens, UniProt P18507+P28472+P47869).
T2 sequence (P18507 whole entry): T1 sequence (P18507 whole entry)
T2 sequence (P28472 whole entry): T1 sequence (P28472 whole entry)
T2 sequence (P47869 whole entry): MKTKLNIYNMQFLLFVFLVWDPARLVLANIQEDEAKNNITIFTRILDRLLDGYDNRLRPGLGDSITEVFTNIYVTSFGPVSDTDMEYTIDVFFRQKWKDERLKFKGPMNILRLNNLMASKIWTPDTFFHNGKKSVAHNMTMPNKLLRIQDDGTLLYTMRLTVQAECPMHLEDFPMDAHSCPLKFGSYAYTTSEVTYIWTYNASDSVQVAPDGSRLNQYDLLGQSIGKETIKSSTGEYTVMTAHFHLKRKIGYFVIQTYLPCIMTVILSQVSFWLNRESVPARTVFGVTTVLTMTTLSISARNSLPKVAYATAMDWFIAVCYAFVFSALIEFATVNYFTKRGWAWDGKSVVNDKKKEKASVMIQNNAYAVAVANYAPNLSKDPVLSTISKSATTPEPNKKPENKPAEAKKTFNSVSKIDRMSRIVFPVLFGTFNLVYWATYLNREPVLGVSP
Nature of the series: Displacement of [3H]-Ro- 15-1788 from human gamma-aminobutyric-acid GABA-A receptor alpha-2-beta-3-gamma-2 expressed in L(tk-) cells. The series is classed as cell-based. In general terms: Loss of bound radioactivity is the signal in a displacement assay; it reports binding, not function.

For series [8], the target named is T3, GABA-A receptor; alpha-3/beta-3/gamma-2 (Homo sapiens, UniProt P18507+P28472+P34903).
T3 sequence (P18507 whole entry): T1 sequence (P18507 whole entry)
T3 sequence (P28472 whole entry): T1 sequence (P28472 whole entry)
T3 sequence (P34903 whole entry): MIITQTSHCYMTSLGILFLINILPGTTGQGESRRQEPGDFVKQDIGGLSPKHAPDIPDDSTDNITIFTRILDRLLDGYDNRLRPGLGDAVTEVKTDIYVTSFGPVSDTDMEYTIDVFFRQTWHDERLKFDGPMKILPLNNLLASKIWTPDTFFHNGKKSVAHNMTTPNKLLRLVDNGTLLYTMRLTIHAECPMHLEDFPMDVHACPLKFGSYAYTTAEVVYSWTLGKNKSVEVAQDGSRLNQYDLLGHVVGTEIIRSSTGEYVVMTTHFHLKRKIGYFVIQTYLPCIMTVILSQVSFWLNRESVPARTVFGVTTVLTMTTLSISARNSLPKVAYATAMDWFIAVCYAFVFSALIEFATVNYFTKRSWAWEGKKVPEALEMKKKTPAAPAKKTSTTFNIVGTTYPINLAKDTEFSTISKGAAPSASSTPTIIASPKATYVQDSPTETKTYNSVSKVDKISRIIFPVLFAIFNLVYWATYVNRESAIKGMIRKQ
Nature of the series: Displacement of [3H]-Ro- 15-1788 from human gamma-aminobutyric-acid GABA-A receptor alpha-3-beta-3-gamma-2 expressed in L(tk-) cells. The series is classed as cell-based.

In series [9] the target is T4, GABA-A receptor; alpha-5/beta-3/gamma-2 (Homo sapiens, UniProt P18507+P28472+P31644).
T4 sequence (P18507 whole entry): T1 sequence (P18507 whole entry)
T4 sequence (P28472 whole entry): T1 sequence (P28472 whole entry)
T4 sequence (P31644 whole entry): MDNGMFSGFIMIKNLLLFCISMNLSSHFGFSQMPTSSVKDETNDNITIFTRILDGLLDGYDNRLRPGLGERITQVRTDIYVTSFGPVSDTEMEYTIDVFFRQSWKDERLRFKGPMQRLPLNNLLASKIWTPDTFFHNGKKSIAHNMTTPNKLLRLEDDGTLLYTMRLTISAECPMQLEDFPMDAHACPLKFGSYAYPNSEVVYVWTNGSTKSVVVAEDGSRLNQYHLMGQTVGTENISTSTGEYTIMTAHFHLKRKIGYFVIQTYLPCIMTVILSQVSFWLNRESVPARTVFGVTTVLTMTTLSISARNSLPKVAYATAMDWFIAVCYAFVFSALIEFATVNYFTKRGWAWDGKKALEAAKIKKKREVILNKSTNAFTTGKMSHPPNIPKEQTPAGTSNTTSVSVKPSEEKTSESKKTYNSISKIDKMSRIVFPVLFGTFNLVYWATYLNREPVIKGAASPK
The series is described as follows: Displacement of [3H]-Ro- 15-1788 from human gamma-aminobutyric-acid GABA-A receptor alpha-5-beta-3-gamma-2 expressed in L(tk-) cells. The series is classed as cell-based.

For series [10], the target named is GABA-A receptor; anion channel (Rattus norvegicus) (UniProt O09028+P15431+P18506+P18508+P19969+P20236+P23574+P23576+P28471+P28473+P30191+P62813+P63079+P63138+Q91ZM7+Q9ES14). The series is described as follows: Concentration required to occupy 50% of gamma-aminobutyric-acid GABA-A receptor alpha subtype at 0.75 hr after dose. The series is classed as protein-complex assay. Summed up:
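Rats dosed orally in 0.5% Methocel vehicle; occupancy of the benzodiazepine binding site measured 0.75 h postdose by in vivo [3H]Ro 15-1788 binding. Dose giving 50% occupancy read from the dose–occupancy relationship.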

Series [11] can be described thus: Oral bioavailability in dog. The following applies: in vivo. In kind it is ADME, organism-based, Canis lupus familiaris.
The target in series [12] is GABA A receptor alpha-4/beta-3/gamma-2 (Homo sapiens, UniProt P18507+P28472+P48169). The series is described as follows: Binding affinity towards gamma-aminobutyric-acid GABA-A receptor alpha-4-beta-3-gamma-2. The series is classed as protein-complex assay.
Series [13] deals with GABA-A receptor; alpha-6/beta-3/gamma-2 (Homo sapiens, UniProt P18507+P28472+Q16445). The series is described as follows: Binding affinity towards gamma-aminobutyric-acid GABA-A receptor alpha-6-beta-3-gamma-2. The series is classed as protein-complex assay.

SMILES strings stand for the structures.

Chain of GABA-A receptor; alpha-6/beta-3/gamma-2 (Q16445 whole entry, one chain of several): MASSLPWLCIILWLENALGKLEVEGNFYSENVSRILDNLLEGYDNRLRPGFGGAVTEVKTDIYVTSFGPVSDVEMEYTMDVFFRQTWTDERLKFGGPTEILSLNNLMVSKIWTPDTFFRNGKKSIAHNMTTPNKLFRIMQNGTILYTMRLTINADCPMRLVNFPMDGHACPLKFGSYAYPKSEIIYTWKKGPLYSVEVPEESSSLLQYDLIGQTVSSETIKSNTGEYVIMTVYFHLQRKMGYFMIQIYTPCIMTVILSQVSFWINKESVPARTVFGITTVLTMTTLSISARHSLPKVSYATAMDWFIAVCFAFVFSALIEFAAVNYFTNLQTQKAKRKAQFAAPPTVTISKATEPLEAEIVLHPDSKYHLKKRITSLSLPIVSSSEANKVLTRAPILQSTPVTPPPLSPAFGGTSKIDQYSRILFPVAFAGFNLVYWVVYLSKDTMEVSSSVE
Chain of GABA A receptor alpha-4/beta-3/gamma-2 (P48169 whole entry, one chain of several): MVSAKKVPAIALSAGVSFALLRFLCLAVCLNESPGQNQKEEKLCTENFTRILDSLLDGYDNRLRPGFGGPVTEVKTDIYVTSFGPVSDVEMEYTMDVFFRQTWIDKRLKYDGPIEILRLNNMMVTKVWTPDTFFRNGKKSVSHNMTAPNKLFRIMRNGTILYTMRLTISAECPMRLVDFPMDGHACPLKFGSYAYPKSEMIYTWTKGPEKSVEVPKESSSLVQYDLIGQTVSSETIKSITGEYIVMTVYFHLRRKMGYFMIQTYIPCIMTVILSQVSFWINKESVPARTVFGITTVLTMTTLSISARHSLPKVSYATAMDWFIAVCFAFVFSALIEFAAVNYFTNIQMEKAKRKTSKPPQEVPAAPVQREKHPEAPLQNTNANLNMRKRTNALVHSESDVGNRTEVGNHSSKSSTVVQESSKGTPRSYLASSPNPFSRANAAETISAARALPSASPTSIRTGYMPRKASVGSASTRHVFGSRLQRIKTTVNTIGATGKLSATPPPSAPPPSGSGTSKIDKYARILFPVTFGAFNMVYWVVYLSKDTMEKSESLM

For the compound `CCc1c(C(=O)OC)ncc2[nH]c3cc(OC)c(OC)cc3c12`, the Efficacy in [1] is -62%; in series [2] it was -57%; in [3], -71%; in [4], -53%.

Regarding `CNC1=Nc2ccc(Cl)cc2C(c2ccccc2)=[N+]([O-])C1`, the Efficacy in [1] turned out to be 113%; in series [3], 100%; in series [4], 111%.

As for `Cc1cc(-c2nnc3c4ccccc4c(OCc4cn(C)nn4)nn23)no1`, the Efficacy was -7% in series [1], -40% in series [2], -15% in series [3] and 16% in [4].

Turning to `Cc1cc(-c2nncc3c(C(C)(C)C)c(OCc4ncnn4C)nn23)no1`, the bioavailability – broadly, dose-corrected exposure relative to a reference, in per cent – in series [5] was determined as 52%; in [11], 8%. In addition, the Ki (in general, a dissociation constant, usually derived from enzyme kinetics or from competition with a known ligand) is 0.83 nM in [6]; 0.85 nM in series [7]; 0.77 nM in series [8]; 1.4 nM in series [9]; 395 nM in series [12]; over 4000 nM in series [13]. Moreover, the Occupancy in [10] turned out to be 0.35 mg/kg. Also, the Efficacy in series [1] was -9%; in series [2], -55%; in series [3] it was -16%; in series [4] it was 6%.

(Values after ChEMBL document CHEMBL1138841, “An orally bioavailable, functionally selective inverse agonist at the benzodiazepine site of GABAA alpha5 receptors with cognition enhancing properties” (J Med Chem, 2004).)
